Laboratory results: ChEMBL document CHEMBL5505959, “Identification of 4-amino-2-Pyridones as new potent PCSK9 inhibitors: From phenotypic hit discovery to in vivo tolerability” (Eur J Med Chem, 2024)
Active and inactive are the calls of the source. The rule behind the calls is not given here.

Key:
[1] = Toxicity in C57BL/6 mouse assessed as abnormal arrangements of hepatocyte at 40 mg/kg, sc measured after 7 days by histopathological analysis; assay type: organism-based; settings: hepatocytes, 168 h, time 7 day
How it was run: (§1)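 Male C57BL/6J mice, three months old, 26–30 g (n = 5–6/group), received daily sc injections of 40 mg/kg in Transcutol, 50 µl, for seven days. Controls were vehicle and SBC-115076 4 mg/kg. Readouts were daily body weight, open-field locomotion and modified SHIRPA, and gross organ inspection. Liver H&E cryosections were scored by two operators; plasma cholesterol by colorimetric assay, PCSK9 by ELISA.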

[2] = Toxicity in C57BL/6 mouse assessed as effect on kidney at 40 mg/kg, sc measured after 7 days by H and E staining based analysis; assay type: organism-based; settings: in vivo, 168 h, time 7 day
[3] = Toxicity in C57BL/6 mouse assessed as effect on urination at 40 mg/kg, sc measured after 7 days; assay type: organism-based; settings: in vivo, 168 h, time 7 day; how it was run: as §1
HepG2 [4] = experiment: Downregulation of mature PCSK9 level in human HepG2 cells by Western blot analysis; assay type: functional, cell-based
How it was run: (§2)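 HepG2 cells were treated overnight or for 24 h, alone or with simvastatin 40 μM. Lysates (1 % NP-40, 150 mM NaCl, 50 mM Tris-HCl pH 7.5) were loaded at 25 µg protein on 4–20 % SDS-PAGE. Blots were probed for proPCSK9, mature PCSK9 and LDLR, and densitometry was normalized to β-actin or GAPDH. Mean ± SD of three independent experiments.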

[5] = Toxicity in C57BL/6 mouse assessed as effect on body weight at 40 mg/kg, sc measured after 7 days; assay type: organism-based; settings: in vivo, 168 h, time 7 day; how it was run: as §1
[6] = Toxicity in C57BL/6 mouse assessed as effect on spleen at 40 mg/kg, sc measured after 7 days by H and E staining based analysis; assay type: organism-based; settings: in vivo, 168 h, time 7 day
HepG2 [7] = experiment: Induction of LDLR expression in human HepG2 cells by Western blot analysis; assay type: functional, cell-based; how it was run: as §2
[8] = Toxicity in C57BL/6 mouse assessed as effect on liver at 40 mg/kg, sc measured after 7 days by H and E staining based analysis; assay type: organism-based; settings: in vivo, 168 h, time 7 day; how it was run: as §1
HepG2 [9] = experiment: Cytotoxicity against human HepG2 cells assessed as reduction in cell viability at 5 uM measured after 24 hrs by SRB assay relative to control; assay type: functional
How it was run: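 HepG2 seeded 8000 cells/well in complete MEM; next day medium replaced with 0.4 % FBS medium containing compound or DMSO control. Viability was read by sulforhodamine B assay after 24 h, with absorbance at 570 nm. Dose-response series used 6.25, 12.5, 25, 50 or 100 μM; newer analogues were tested at a fixed 5 μM. Data are mean ± SD of three independent experiments.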

[10] = Toxicity in C57BL/6 mouse assessed as effect on brain at 40 mg/kg, sc measured after 7 days by H and E staining based analysis; assay type: organism-based; settings: in vivo, 168 h, time 7 day
[11] = Toxicity in C57BL/6 mouse assessed as cellular necrosis at 40 mg/kg, sc measured after 7 days by histopathological analysis; assay type: organism-based; settings: in vivo, 168 h, time 7 day; how it was run: as §1
[12] = Toxicity in C57BL/6 mouse assessed as effect on gut at 40 mg/kg, sc measured after 7 days by macroscopic analysis; settings: in vivo, 168 h
HepG2 [13] = experiment: Downregulation of proPCSK9 level in human HepG2 cells by Western blot analysis; assay type: functional, cell-based; how it was run: as §2
[14] = Toxicity in C57BL/6 mouse assessed as reduction in ALT plasma level at 40 mg/kg, sc measured after 7 days by ELISA method; assay type: organism-based; settings: in vivo, 168 h, time 7 day
How it was run: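 Male C57BL/6J mice, 3 months old, dosed subcutaneously at 40 mg/kg daily for seven days in Transcutol. Killed under isoflurane 6 h after the final dose. Retro-orbital blood taken into EDTA and spun at 3000 rpm, 4 °C, 10 min. Plasma ALT measured by ELISA kit. Mean ± SEM, n = 5–6 per group.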

[15] = Downregulation of PCSK9 mRNA level in human HepG2 cells at 5 uM by qRT-PCR analysis relative to control; assay type: functional
How it was run: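 Total RNA was taken from treated HepG2 cells for RT-qPCR of PCSK9, FAS and HMG-CoA reductase. Cycling was 50 °C 10 min, 95 °C 2 min, then 40 cycles of 95 °C 5 s and 60 °C 10 s. Relative quantification used ΔΔCt against 18S, corrected for primer efficiency. Mean ± SD of three independent experiments.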

[16] = Toxicity in C57BL/6 mouse assessed as inflammatory cells infiltration at 40 mg/kg, sc measured after 7 days by histopathological analysis; assay type: organism-based; settings: in vivo, 168 h, time 7 day
How it was run: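 Male C57BL/6J mice, 3 months old, 26–30 g, given 40 mg/kg subcutaneously in 100 % Transcutol (vehicle group) for seven days. Killed 6 h after the last injection. Liver fixed in 4 % PFA, cryoprotected in 20 % sucrose and cut into 7 µm cryosections. Sections stained with hematoxylin/eosin and scored by two operators for hepatocyte arrangement, inflammatory infiltration and necrosis.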

[17] = Toxicity in C57BL/6 mouse assessed as drug tolerance at 40 mg/kg, sc measured after 7 days; assay type: organism-based; settings: in vivo, 168 h, time 7 day; how it was run: as §1
[18] = Toxicity in C57BL/6 mouse assessed as spontaneous locomotor activity at 40 mg/kg, sc measured after 7 days; assay type: organism-based; settings: in vivo, 168 h, time 7 day
How it was run: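 Open-field test in male C57BL/6J mice: 10 min free exploration of a 50 × 50 × 40 cm wooden chamber, with distance and speed tracked automatically. Basal sessions were run before dosing, then testing continued across daily 50 µl subcutaneous injections (40 mg/kg, Transcutol vehicle). Distance, mean speed and % time in corners and arena were recorded as part of a modified SHIRPA screen.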

[19] = Toxicity in C57BL/6 mouse assessed as changes in fur sheen at 40 mg/kg, sc measured after 7 days; assay type: organism-based; settings: in vivo, 168 h, time 7 day; how it was run: as §1
[20] = Toxicity in C57BL/6 mouse assessed as effect on plasma total cholesterol level at 40 mg/kg, sc measured after 7 days by biochemical assay; settings: in vivo, 168 h
HepG2 [21] = experiment: Inhibition of simvastatin induced PCSK9 level in human HepG2 cells at 2.5 to 5 uM by Western blot analysis; assay type: functional, cell-based; settings: dose 2.5-5 µM; how it was run: as §2
[22] = Inhibition of PCSK9 expression in human HepG2 cells at 5 to 10 uM by ELISA method relative to control; assay type: functional; settings: dose 5-10 µM
How it was run: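 Secreted PCSK9 was measured in HepG2 conditioned media with a human PCSK9 DuoSet sandwich ELISA. Media were centrifuged at 15000 rpm for 10 min and diluted before reading absorbance at 450 nm. Values were normalized to HepG2 total protein content. Mean ± SD of three independent experiments.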

[23] = Toxicity in C57BL/6 mouse assessed as defecations at 40 mg/kg, sc measured after 7 days; assay type: organism-based; settings: in vivo, 168 h, time 7 day; how it was run: as §1
[24] = Toxicity in C57BL/6 mouse assessed as tremor at 40 mg/kg, sc measured after 7 days; assay type: organism-based; settings: in vivo, 168 h, time 7 day
How it was run: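 General health of subcutaneously dosed C57BL/6J mice (40 mg/kg daily, Transcutol, seven days) was tracked with a modified SHIRPA screen covering phenotype, sensory and neuropsychiatric functions. Body weight was recorded daily as % change from the day −3 to −1 baseline.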

HepG2 [25] = experiment: Upregulation of LDLR/PCSK9 in human HepG2 cells at 2.5 to 5 uM in presence of simvastatin by Western blot analysis; assay type: functional, cell-based; settings: dose 2.5-5 µM
How it was run: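 HepG2 cells grown in MEM with 10 % FBS. Incubated overnight with test compound with or without simvastatin 40 μM (simvastatin dissolved in 0.1 M NaOH, pH 7.4). Lysates in 1 % NP-40 buffer; 25 µg protein run on 4–20 % SDS-PAGE. Immunoblotted for PCSK9 and LDLR, normalized to GAPDH by densitometry. Mean ± SD of three experiments, one-way ANOVA.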

HepG2 [26] = experiment: Downregulation of PCSK9 protein level in human HepG2 cells at 2.5 uM by Western blot analysis; assay type: functional, cell-based; how it was run: as §2
[27] = Toxicity in C57BL/6 mouse assessed as abnormal secretion at 40 mg/kg, sc measured after 7 days; assay type: organism-based; settings: in vivo, 168 h, time 7 day; how it was run: as §1

In the case of `Cc1cc(NCc2ccc(C(F)(F)F)cc2)cc(=O)n1Cc1ccc(C(F)(F)F)cc1`, the Activity [1] is reported as “Non-Toxic”, the Activity [2] is reported as “Non-Toxic” and the Activity [3] is reported as “Non-Toxic”. For the same compound, the Activity (HepG2 [4]) was “Active”, the Activity [5] was “Non-Toxic” and the Activity [6] was “Non-Toxic”. The Activity (HepG2 [7]) was “Active”, the Activity [8] was “Non-Toxic” and the Activity (HepG2 [9]) was over 95%. The Activity [10] was “Non-Toxic”, the Activity [11] was “Non-Toxic” and the Activity [12] was “Non-Toxic”. For the same compound, the Activity (HepG2 [13]) was “Active”, the Activity [14] was “Non-Toxic” and the Activity [15] was 100%. The Activity [16] was “Non-Toxic”, the Activity [17] was “Non-Toxic” and the Activity [18] was “Non-Toxic”. For the same compound, the Activity [19] was “Non-Toxic”, the Activity [20] was “Non-Toxic” and the inhibition (HepG2 [21]) was “Active”. For the same compound, the “inhibition (INH)” value [22] was 100%, the Activity [23] was “Non-Toxic” and the Activity [24] was “Non-Toxic”. The Activity (HepG2 [25]) was “Active”, the Activity (HepG2 [26]) was “Active” and the Activity [27] was “Non-Toxic”.
